Published values pooled from the literature.
Compare with care: the assays were run in different laboratories.
Target: Serine/threonine-protein kinase mTOR (MTOR, Homo sapiens, UniProt P42345)

SMILES	read-out	action	technique	tested at	measurement	value
C=CC(=O)N1CCC([C@@H]2CCNc3c(C(N)=O)c(-c4ccc(Oc5ccccc5)cc4)nn32)CC1	enzyme activity	inhibitor	–	1 µM	inhibition	0%
Cc1cc(O)c(-c2ccc([C@@H](C)CN(C)C)cc2)c2c1[nH]c(=O)c1sccc12	cell-free assay	inhibitor	–	0.1 µM	inhibition	9.2%
CN1CCN(C(=O)c2ccc(NC(=O)Nc3ccc(N(C)c4ccnc(Nc5ccc(CS(C)(=O)=O)cc5)n4)cc3)cc2)CC1	binding	–	–	1 µM	remaining binding	100%
C1=C/COCc2cc(ccc2OCCN2CCCC2)Nc2nccc(n2)-c2cccc(c2)COC/1	binding	–	–	0.1 µM	remaining binding	72%
COc1ccc2[nH]c3c4[nH]c5ccc(OC)cc5c4c4c(c3c2c1)C(=O)NC4=O	binding	–	–	1 µM	remaining binding	100%
CO[C@@H]1[C@H](N(C)C(=O)c2ccccc2)C[C@H]2O[C@]1(C)n1c3ccccc3c3c4c(c5c6ccccc6n2c5c31)C(=O)NC4	enzyme activity	inhibitor	–	1 µM	inhibition	0%
CCCCC(=O)Nc1ccc(-c2ccc3ncn(CCC)c(=O)c3c2)cn1	binding	–	competition with immobilised ligand	0.5 µM	remaining binding	67%
COc1ccc2oc(-c3ccc4nc(N)oc4c3)c/c(=N\c3ccccc3NC(=O)CCN)c2c1	cell-free assay	–	–	1 µM	remaining signal	7%
